# Bioassay records deposited in PubChem BioAssay by Johns Hopkins Ion Channel Center.
# RGS4 block: inhibitors of human RGS4; B-score at 10 µM; P49798; AID 463165; 310,000 tested, 0.45% active; HEK293 M3R/RGS4 inducible, Fluo-4 calcium flux; active compounds read high; triggered by carbachol at its EC20;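 active = B-score, a plate-corrected calcium signal, over three deviations above library mean, with baseline fluorescence within five deviations of library mean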;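 note: RGS4 expression induced by doxycycline in cells with stable M3 receptor; B-score is computed from the integrated fluorescence ratio over baseline after carbachol; higher B-score means a larger calcium signal and so more RGS4 inhibition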
# Target sequence (P49798 whole entry, looked up): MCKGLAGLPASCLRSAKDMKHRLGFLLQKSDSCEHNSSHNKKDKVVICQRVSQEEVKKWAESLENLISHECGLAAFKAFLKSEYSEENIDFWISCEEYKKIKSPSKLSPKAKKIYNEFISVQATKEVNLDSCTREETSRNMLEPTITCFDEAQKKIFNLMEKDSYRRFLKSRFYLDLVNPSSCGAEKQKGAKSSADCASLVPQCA
# MrgX1 ag: agonists of human MrgX1 receptor | 310,000 tested, 0.44% active | Q96LB2 | B-score at 10 µM | MrgX1-HEK293 cells, Fluo-4 calcium fluorescence, agonist mode; active compounds read high;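 active = calcium response B-score plate-corrected fluorescence ratio at least 3 library SD, with starting fluorescence B-score inside 5 SD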
# Target sequence (Q96LB2 whole entry, looked up): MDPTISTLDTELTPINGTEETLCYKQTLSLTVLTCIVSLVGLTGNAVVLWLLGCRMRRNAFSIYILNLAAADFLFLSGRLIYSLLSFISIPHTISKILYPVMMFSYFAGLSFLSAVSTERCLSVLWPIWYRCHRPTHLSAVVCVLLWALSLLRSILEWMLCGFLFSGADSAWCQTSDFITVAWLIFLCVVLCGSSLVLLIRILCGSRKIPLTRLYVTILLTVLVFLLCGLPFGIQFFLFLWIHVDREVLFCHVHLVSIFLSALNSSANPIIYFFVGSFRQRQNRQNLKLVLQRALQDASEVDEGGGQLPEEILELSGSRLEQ
#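 Material – MrgX1-expressing HEK293 cells · Input – 15,000 cells seeded per well · Dosing – compound as first of three additions · Times – overnight seeding, then 1 h dark dye loading · Measured by – kinetic Fluo-4 NW fluorescence of intracellular calcium · Read-out – B-scored fluorescence response ratio · Benchmarks – positive and negative control wells on each plate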
# MrgX1 antag: human MrgX1 receptor antagonism, primary screen; MRGX1-HEK293 calcium flux, Fluo-4, BAM8-22 antagonism; active compounds read low; 310,000 tested, 1.3% active; Q96LB2; B-score at 10 µM; AID 588676;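 active = calcium-response B-score plate-corrected more than 3 library SD below zero, starting fluorescence within 5 deviations, no agonist response on first addition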;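 note: peak minus trough fluorescence over baseline after final BAM8-22 challenge near maximal dose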
# MrgX1 allo act: allosterically activates human MrgX1 receptor signaling; B-score at 10 µM; MrgX1-HEK293, Fluo-4 calcium flux, FDSS; active compounds read high; Q96LB2; AID 588675; 310,000 tested, 0.63% active;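 active = plate-corrected calcium response at least 3 library SD above typical, normal starting fluorescence, not activating the receptor alone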;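 note: compound read alongside a low EC10 to EC30 dose of BAM8-22 agonist; peak minus trough fluorescence over baseline measured at the second addition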
# RGS4 act: potentiators or activators of RGS4 | B-score at 10 µM | HEK293 M3R/inducible RGS4, carbachol calcium flux Fluo4; active compounds read low | 310,000 tested, 0.92% active;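 active = B-score of the integrated calcium signal more than 4 SD below the library mean, with starting fluorescence not abnormally high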;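 note: negative B-score means reduced calcium response which marks RGS4 activation or potentiation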
#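 Reagent: ECmax carbachol challenge; Test system: M3R-expressing HEK293 line, RGS4 induced by doxycycline; Schedule: overnight RGS4 induction, 30 min dye load 37 °C, 20 min compound RT; Detection: calcium dye Fluo4 fluorescence; Read-out: Agonist-evoked peak-minus-minimum fluorescence over baseline, integrated ratio, B score.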
# RGS4 inh valid: validation of RGS4 inhibitors. shares compounds with RGS4 block. HEK293 M3R/RGS4, carbachol calcium Fluo-4 fluorescence; carbachol added at its EC20; 0 = buffer wells, 100 = carbachol control. calcium response, % at 10 µM. 1,700 tested, 65% active. AID 492999;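 active = duplicate-averaged calcium response above the buffer-only control mean plus 5 SD of those controls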;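 note: integrated fluorescence ratio F max minus min over baseline F0; higher response in RGS4-induced cells means RGS4 inhibition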
# RGS4 uninduced: counter-screen for RGS4 inhibitors: effect in non-induced cells | shares compounds with RGS4 block | HEK293 M3R non-induced, carbachol calcium Fluo-4; submaximal (EC20) carbachol stimulus; buffer wells 0%, carbachol control wells 100% | activity (percent), % at 10 µM | 1,900 tested, 20% active; call rule not given here;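 note: RGS4 induction absent so cells express M3R without RGS4; higher means more calcium signal and flags a non-specific hit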
# RGS4 inh ctr2: second RGS4 inhibitor counter-screen in uninduced cells lacking carbachol. shares compounds with RGS4 block. HEK293 M3R/RGS4 non-induced, Fluo-4 calcium, no carbachol; normalised: buffer wells 0%, carbachol wells 100%. calcium response (agonist-mode artifact), % at 10 µM. 1,900 tested, 22% active. AID 493001;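 active = duplicate-averaged calcium rise in uninduced cells above buffer wells' mean plus 5 SD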
# Starred values were filed as active, the others as inactive; i = inactive; nt = no result shown. Compounds with a hit are over-represented: about 3.5% of the library has one in this group of screens.
SMILES,RGS4 block,MrgX1 ag,MrgX1 antag,MrgX1 allo act,RGS4 act,RGS4 inh valid,RGS4 uninduced,RGS4 inh ctr2
CC(C)Cc1nc(SCC(=O)N2CCCC2)c2c(=O)n(C)c(=O)n(C)c2n1,i,i,i,i,i,nt,nt,nt
CCOC(=O)C1=C(C)NC(C)=C(C(=O)OC)C1c1cccc(Cl)c1Cl (stereo not given),i,i,i,i,i,nt,nt,nt
CC1(C)CC(=O)C(=Cc2cn(-c3ccccc3)nc2-c2ccc(Cl)cc2)C(=O)C1,i,i,i,i,i,i,i,i
CCc1cccc2c(C(=O)CN3C(=O)NC(C)(c4cccc5ccccc45)C3=O)c[nH]c12 (stereo not given),10.9*,i,i,i,i,i,i,i
COc1ccc(S(=O)(=O)N2CCCCC2)cc1NC(=O)c1ccc2ccccc2n1,i,i,i,i,i,nt,nt,nt
COc1ccc(OC)c(NC(=O)C(=O)NCc2ccncc2)c1,4.81*,i,i,i,i,10.5%*,i,i
COC(=O)c1c(NC(=O)CSc2nnc(-c3ccco3)n2C)sc(C)c1C,i,i,i,i,i,nt,nt,nt
COc1ccc(-c2nn(-c3ccccc3)cc2/C=C(\CC(=O)O)c2nc3ccccc3s2)cc1OC,6.2*,i,i,i,i,7.5%*,i,i
O=C1NN(c2ccccc2)C(=O)/C1=C/c1ccc(Sc2cccc3ccccc23)o1,12.5*,i,i,i,i,i,i,i
Cc1ccc2oc(-c3cccc(NC(=S)NC(=O)c4cccs4)c3)nc2c1,i,i,i,i,i,nt,nt,nt
CCCOc1ccc(N2C(=O)CC(S/C(N)=N/N=C(\C)c3cccs3)C2=O)cc1 (stereo not given),i,i,i,i,i,nt,i,i
O=C(c1ccnc(Cl)c1)N1CCCC(N2CCN(c3ccccc3F)CC2)C1 (stereo not given),i,i,i,i,i,nt,nt,nt
O=Cc1c(Cl)nc2ccccn2c1=O,4.85*,i,i,i,i,22.0%*,i,i
OCC[C@H]1C[C@@H](O)[C@H](O)[C@]2(CCc3ccccc3CO2)O1,nt,i,i,i,nt,nt,nt,nt
COc1ccc(C(=O)/C=C/c2ccc(O)cc2)cc1,i,i,i,i,i,nt,nt,nt
COc1ccc(NS(=O)(=O)c2ccc3nc(COc4cccc5ccccc45)[nH]c3c2)cc1,8.5*,i,i,i,i,7.0%*,i,i
CC(Sc1nnnn1-c1ccccc1)C(=O)Nc1ccc(Cl)cn1 (stereo not given),i,i,i,i,i,nt,nt,nt
c1ccc(OCCCN2CCCC2)cc1,i,i,i,i,i,nt,nt,nt
CCOc1ccc(CCNC(=O)c2cnc(C)cn2)cc1OCC,i,i,i,i,i,nt,nt,nt
N=C1/C(=C/c2cccn2Cc2ccc(Cl)cc2)C(=O)N=C2SC=CN12,8.38*,i,i,i,i,5.0%*,i,i
CCOC(=O)[C@@H]1[C@H]2COc3ccccc3[C@H]2N2C(=O)N(c3ccc(C(F)(F)F)cc3)C(=O)[C@]12C,i,i,i,i,i,i,i,i
O=C(/C=C/c1ccc(Cl)cc1)c1ccc([N+](=O)[O-])o1,7.93*,i,i,i,i,8.5%*,i,i
COc1ccccc1NC(=O)CSc1ccc(-c2ccc(-n3cccn3)cc2)nn1,i,i,i,i,i,nt,nt,nt
CN(C)c1ccc(/C=C/C(=O)c2cccnc2)cc1,i,i,i,i,i,nt,nt,nt
Cc1ccc(N2C(=O)CC(C)CC2=O)cc1,i,i,i,i,i,nt,nt,nt
SMILES,RGS4 block,MrgX1 ag,MrgX1 antag,MrgX1 allo act,RGS4 act,RGS4 inh valid,RGS4 uninduced,RGS4 inh ctr2
Nc1ncnc2c1ncn2C1O[C@H](CO)[C@@H](O)[C@@H]1O (stereo not given in full),nt,i,i,i,nt,nt,nt,nt
Cc1[nH]nc(N)c1N=Nc1ccc(Br)cc1,16.8*,i,i,i,i,20.5%*,i,i
COc1cccc(/C=N/c2sc(Cc3ccccc3)c(C)c2C(N)=O)c1O,4.99*,i,i,i,i,24.5%*,36.0%*,i
COc1ccc(C2=NOC(C(=O)NCCCn3ccnc3)C2)cc1 (stereo not given),i,i,i,i,i,nt,nt,nt
Cc1cc(C)c2c(c1)NC(c1cc3c(cc1Br)OCO3)C1CC=CC21 (stereo not given),i,i,i,i,i,nt,nt,nt
COc1ccc(C)cc1S(=O)(=O)N1CCCC(C(=O)N2CCOCC2)C1 (stereo not given),i,i,i,i,i,i,i,i
Cc1cccc2sc(NNC(=O)c3ccc(S(=O)(=O)N4CCc5ccccc5C4)cc3)nc12,i,i,i,i,i,nt,i,i
COc1ccc(CCC(=O)Nc2nnc(C)s2)cc1,i,i,i,i,i,nt,nt,nt
C/C(=N\N=C1\NC(=O)C(CC(=O)NCc2ccccc2)S1)C(C)C (stereo not given),i,i,i,i,i,nt,nt,nt
CCOC(=O)c1[nH]c(C)c(C(=O)OCC(=O)N(C)C2CCS(=O)(=O)C2)c1C (stereo not given),i,i,i,i,i,nt,nt,nt
CC1=NN(c2ccc(Cl)cc2)C(=O)/C1=C\c1cccn1-c1ccc(S(N)(=O)=O)cc1,4.88*,i,i,i,i,43.0%*,41.5%*,i
Cc1cccc(CNC(=O)Cn2ccc3cc(S(=O)(=O)N4CCCCCC4)ccc32)c1,i,i,i,i,i,nt,nt,nt
O=C(N/N=C/C(Br)=C/c1ccccc1)c1n[nH]c2c1CCC2,5.06*,i,i,i,i,18.5%*,i,i
